Results taken from ChEMBL document CHEMBL3297688, “New orally active dual enkephalinase inhibitors (DENKIs) for central and peripheral pain treatment” (J Med Chem, 2014).
The source made the active and inactive calls.

Columns and labels:
Mus musculus [1] = test: Antinociceptive activity in OF1 mouse acute central pain model at 20 mg/kg, iv after 10 mins by hot plate test relative to vehicle-treated control; format: functional
Method in brief: (§1)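 Male OF1 mice, iv dosing in water/mannitol (50 mg/mL) vehicle. Hot plate at 52 ± 1 °C read 10 min post-injection. Jump latency with a 240 s cutoff, expressed as % MPE. n = 10 per group. ANOVA with Newman–Keuls or Bonferroni tests versus vehicle.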

Mus musculus [2] = test: Antinociceptive activity in iv dosed CD1 mouse administered with EtOH/cremophor/water after 10 mins by hot plate test; format: functional
Mus musculus [3] = test: Antinociceptive activity in po dosed CD1 mouse after 45 mins by hot plate test; format: functional; settings: 0.75 h
Mus musculus [4] = test: Antinociceptive activity in OF1 mouse acute central pain model at 150 mg/kg, po administered with EtOH/PEG400/water after 20 mins by hot plate test relative to vehicle-treated control; format: functional
Method in brief: (§2)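 Oral gavage in male OF1 mice, vehicle EtOH/PEG400/H2O (10/40/50); 150 mg/kg for single-dose lines. Hot plate (52 ± 1 °C) jump latency read at 20, 40 and 60 min, 240 s cutoff, % MPE. […] ANOVA + Newman–Keuls or Bonferroni.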

Mus musculus [5] = test: Antinociceptive activity in OF1 mouse acute central pain model at 150 mg/kg, po administered with EtOH/PEG400/water after 40 mins by hot plate test relative to vehicle-treated control; format: functional; method in brief: as §2
Mus musculus [6] = test: Antinociceptive activity in OF1 mouse acute central pain model at 150 mg/kg, po administered with EtOH/PEG400/water after 60 mins by hot plate test relative to vehicle-treated control; format: functional; method in brief: as §2
Mus musculus [7] = test: Activity in OF1 mouse acute central pain model at 10 mg/kg, iv administered as single dose by hot plate test; format: functional, organism-based; design: dose 10 mg/kg
Mus musculus [8] = test: Activity in OF1 mouse acute central pain model at 150 mg/kg, po administered as single dose by hot plate test; format: functional, organism-based; design: dose 150 mg/kg
Method in brief: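 Hot plate at 52 ± 1 °C, male OF1 mice. Single oral dose of 150 mg/kg. Jump latency recorded with a 240 s cutoff and converted to % MPE against control latency.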

Mus musculus [9] = test: Antinociceptive activity in OF1 mouse acute central pain model at 40 mg/kg, iv after 10 mins by hot plate test relative to vehicle-treated control; format: functional; method in brief: as §1
Mus musculus [10] = test: Antinociceptive activity in OF1 mouse acute central pain model at 60 mg/kg, iv after 10 mins by hot plate test relative to vehicle-treated control; format: functional; method in brief: as §1
Mus musculus [11] = test: Antinociceptive activity in OF1 mouse acute central pain model at 10 mg/kg, iv administered with EtOH/Tween80/water after 10 mins by hot plate test relative to vehicle-treated control; format: functional
Method in brief: (§3)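 Male OF1 mice dosed iv in ethanol/Tween80/water (1/1/8). Jump latency on a 52 ± 1 °C hot plate (240 s cutoff) read 10 min after injection, expressed as mean % MPE ± SEM. n = 18–21 per group for dose–response, n = 8 for 10 mg/kg comparisons. ED50 taken from dose–response. ANOVA + Bonferroni.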

Mus musculus [12] = test: Antinociceptive activity in OF1 mouse persistent pain model assessed as reduction of formalin-induced paw licking at 50 mg/kg, po administered with EtOH/methyl cellulose in water 30 mins prior to formalin challenge measured after 1 to 5 mins relative to vehicle-treated control; format: functional; design: scale not given: the % may be the effect or the level left
Method in brief: (§4)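 Male OF1 mice gavaged with 50 mg/kg in ethanol/methylcellulose 0.5% in water (1.5/98.5), 30 or 90 min before a plantar sc injection of 5% formalin (20 μL in saline). Licking time recorded over 0–5 min (early phase). n = 5–7 per group. ANOVA + Bonferroni versus vehicle.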

Mus musculus [13] = test: Antinociceptive activity in OF1 mouse persistent pain model assessed as reduction of formalin-induced paw licking at 50 mg/kg, po administered with EtOH/methyl cellulose in water 90 mins prior to formalin challenge measured after 1 to 5 mins relative to vehicle-treated control; format: functional; design: scale not given: the % may be the effect or the level left; method in brief: as §4
Mus musculus [14] = test: Antinociceptive activity in OF1 mouse acute central pain model at 10 mg/kg, iv after 10 mins by hot plate test relative to vehicle-treated control; format: functional
Mus musculus [15] = test: Antinociceptive activity in iv dosed OF1 mouse acute central pain model assessed as jump latency administered with water/mannitol after 10 mins by hot plate test relative to vehicle-treated control; format: functional; method in brief: as §1
Mus musculus [16] = test: Antinociceptive activity in OF1 mouse acute central pain model assessed as time duration of action at 40 mg/kg, iv administered with water/mannitol after 10 mins by hot plate test relative to vehicle-treated control; format: functional
Mus musculus [17] = test: Antinociceptive activity in iv dosed OF1 mouse acute central pain model assessed as jump latency administered with EtOH/Tween80/water after 10 mins by hot plate test relative to vehicle-treated control; format: functional; method in brief: as §3
Mus musculus [18] = test: Antinociceptive activity in OF1 mouse acute central pain model assessed as jump latency at 10 mg/kg, iv after 10 mins by hot plate test relative to vehicle-treated control in presence of naloxone; format: functional, organism-based; design: dose 10 mg/kg
Method in brief: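 Naloxone 0.5 mg/kg given sc before the test compound (10 mg/kg iv) in male OF1 mice. Hot plate (52 ± 1 °C) jump latency measured, 240 s cutoff. n = 7–10 per group. ANOVA followed by Bonferroni versus vehicle and versus drug alone.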

Mus musculus [19] = test: Antinociceptive activity in po dosed OF1 mouse acute central pain model administered with EtOH/PEG400/water after 20 mins by hot plate test relative to vehicle-treated control; format: functional; method in brief: as §2
Mus musculus [20] = test: Antinociceptive activity in OF1 mouse acute central pain model assessed as time duration of action at 150 mg/kg, po administered with EtOH/PEG400/water after 20 to 60 mins by hot plate test relative to vehicle-treated control; format: functional; method in brief: as §2
Rattus norvegicus [21] = test: Antinociceptive activity in iv dosed Sprague-Dawley rat acute centrospinal nociception model administered with EtOH/Tween80/water after 10 to 20 mins by tail flick test relative to vehicle-treated control; format: functional, organism-based; settings: TDE = time-dependent effect
Rattus norvegicus [22] = test: Antinociceptive activity in Sprague-Dawley rat acute centrospinal nociception model at 100 mg/kg, po after 20 mins by tail flick test relative to vehicle-treated control; format: functional
Mus musculus [23] = test: Antiallodynic activity in OF1 mouse neuropathic pain model assessed as increase in partial sciatic nerve ligation-induced reduction of threshold for paw withdrawal at 25 mg/kg, po after 20 mins by von frey test relative to vehicle-treated control; format: functional; design: scale not given: the % may be the effect or the level left
Method in brief: (§5)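 Partial ligation of 33–50% of the sciatic nerve in male OF1 mice; sham mice operated without ligation. Tested days 10–20 post-surgery, before and 20 min after 25 mg/kg po. Mechanical threshold by von Frey filaments; thermal latency by plantar test (8–10 s baseline, 20 s cutoff, mean of three trials at 5 min intervals). Ipsilateral and contralateral paws tested. n = 6–9 per group.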

Mus musculus [24] = test: Antihyperalgesic activity in OF1 mouse neuropathic pain model assessed as increase in partial sciatic nerve ligation-induced reduction in thermal threshold at 25 mg/kg, po by plantar test relative to vehicle-treated control; format: functional, organism-based; design: dose 25 mg/kg; method in brief: as §5
Rattus norvegicus [25] = test: Prodrug activation in rat plasma at 200 mg, po after 30 mins by LC/MS/MS analysis; settings: 0.5 h
Rattus norvegicus [26] = test: Antinociceptive activity in Sprague-Dawley rat acute centrospinal nociception model at 20 mg/kg, iv administered with EtOH/Tween80/water after 10 mins by tail flick test relative to vehicle-treated control

With CSCC[C@H](N)CSSCC(Cc1ccsc1)C(=O)N[C@@H](C)C(=O)OC(CO)CO (stereo partly drawn) the Activity (Mus musculus [1]) was 22%.
CSCC[C@H](N)CSSC[C@@H](Cc1ccccc1)C(=O)N[C@@H](C)C(=O)OCc1ccccc1 showed an ED50 (Mus musculus [2]) of 3 mg/kg and an ED50 (Mus musculus [3]) of 410 mg/kg.
Work on CCOC(=O)OC(OC(=O)CNC(=O)[C@@H](CSSC[C@@H](N)CCSC)Cc1ccccc1)C(C)C (stereo partly drawn) yielded an Activity (Mus musculus [4]) of 46%, an Activity (Mus musculus [5]) of 18% and an Activity (Mus musculus [6]) of 0%.
CCOC(=O)COC(=O)[C@H](C)NC(=O)C(CSSC[C@@H](N)CCSC)Cc1ccsc1 (stereo partly drawn) showed an Activity (Mus musculus [1]) of 32%.
In the case of CCOC(=O)OC(C)OC(=O)[C@H](C)NC(=O)C(CSSC[C@@H](N)CCSC)Cc1ccsc1 (stereo partly drawn), the Activity (Mus musculus [1]) is reported as 44%.
In the case of CCC(=O)OC(OC(=O)CNC(=O)[C@@H](CSSC[C@@H](N)CCSC)Cc1ccccc1)C1CCCCC1 (stereo partly drawn), the Activity (Mus musculus [4]) is reported as 8%, the Activity (Mus musculus [5]) is reported as 10% and the Activity (Mus musculus [6]) is reported as 12%.
In the case of C[S+]([O-])CC[C@H](N)CSSC[C@@H](Cc1ccccc1)C(=O)NCC(=O)O (stereo partly drawn), the Activity (Mus musculus [7]) is reported as “inactive” and the Activity (Mus musculus [8]) is reported as “inactive”.
With CSCC[C@H](N)CSSCC(Cc1ccsc1)C(=O)N[C@@H](C)C(=O)OC[C@H](COC(C)=O)OC(C)=O (stereo partly drawn) the Activity (Mus musculus [1]) was 29%.
In the case of CSCC[C@H](N)CSSCC(Cc1ccsc1)C(=O)N[C@@H](C)C(=O)O (stereo partly drawn), the Activity (Mus musculus [7]) is reported as “inactive” and the Activity (Mus musculus [8]) is reported as “inactive”.
Compound CSCC[C@H](N)CSSCC(Cc1ccsc1)C(=O)N[C@@H](C)C(=O)OC(COC(C)=O)COC(C)=O (stereo partly drawn) has an Activity (Mus musculus [1]) of 40%.
In the case of CCOC(=O)OC(C)OC(=O)[C@@H](NC(=O)[C@@H](CSSC[C@@H](N)CCSC)Cc1ccccc1)C(C)O (stereo partly drawn), the Activity (Mus musculus [1]) is reported as 29%, the Activity (Mus musculus [9]) is reported as 61% and the Activity (Mus musculus [10]) is reported as 84%.
CSCC[C@H](N)CSSCC(Cc1ccsc1)C(=O)N[C@@H](C)C(=O)OCCS(C)(=O)=O (stereo partly drawn) was tested, and the Activity (Mus musculus [1]) was 22%.
CCOC(=O)OC(C)OC(=O)CNC(=O)[C@@H](CSSC[C@@H](N)CC[S+](C)[O-])Cc1ccccc1.O=CO (stereo partly drawn) gave an Activity (Mus musculus [11]) of 30%, an Activity (Mus musculus [12]) of 54% and an Activity (Mus musculus [13]) of 41%.
CSCC[C@H](N)CSSCC(Cc1ccsc1)C(=O)N[C@@H](C)C(=O)OC[C@H]1O[C@@H](O)[C@H](O)[C@@H](O)[C@@H]1O (stereo partly drawn) showed an Activity (Mus musculus [1]) of 10%.
Work on CCC(=O)OC(OC(=O)CNC(=O)[C@@H](CSSC[C@@H](N)CCSC)Cc1ccccc1)C(C)C (stereo partly drawn) yielded an Activity (Mus musculus [4]) of 32%, an Activity (Mus musculus [5]) of 24% and an Activity (Mus musculus [6]) of 8%.
With CSCC[C@H](N)CSSC[C@@H](Cc1ccccc1)C(=O)N[C@H](C(=O)O)[C@@H](C)O the Activity (Mus musculus [7]) was “inactive” and the Activity (Mus musculus [8]) was “inactive”.
With CCOC(=O)OC(C)OC(=O)CNC(=O)[C@@H](CSSC[C@@H](N)CCSC)Cc1ccccc1.O=CO (stereo partly drawn) the Activity (Mus musculus [1]) was 58%, the Activity (Mus musculus [14]) was 35% and the Activity (Mus musculus [9]) was 97%. For the same compound, the Activity (Mus musculus [15]) was “Dose-dependent effect”, the ED50 (Mus musculus [15]) was 16 mg/kg and the Time (Mus musculus [16]) was under 40 min. For the same compound, the Activity (Mus musculus [17]) was “Dose-dependent effect”, the ED50 (Mus musculus [17]) was 4.5 mg/kg and the Activity (Mus musculus [18]) was “inactive”. It also gave an Activity (Mus musculus [11]) of 78%, an Activity (Mus musculus [4]) of 58% and an Activity (Mus musculus [5]) of 28%. The Activity (Mus musculus [6]) was 7%, the ED50 (Mus musculus [19]) was 133 mg/kg and the Time (Mus musculus [20]) was under 1 h. The Activity (Rattus norvegicus [21]) was “tde”, the Activity (Rattus norvegicus [22]) was 10% and the Activity (Mus musculus [12]) was 41%. The Activity (Mus musculus [13]) was 41%, the Activity (Mus musculus [23]) was 51% and the Activity (Mus musculus [24]) was “Active”. For the same compound, the Drug metabolism (Rattus norvegicus [25]) was 98% and the Emax at 20 mg/kg (Rattus norvegicus [26]) was 40%.
CCOC(=O)OC(OC(=O)CNC(=O)[C@@H](CSSC[C@@H](N)CCSC)Cc1ccccc1)C1CCCCC1 (stereo partly drawn) gave an Activity (Mus musculus [4]) of 17%, an Activity (Mus musculus [5]) of 3% and an Activity (Mus musculus [6]) of 8%.
CSCC[C@H](N)CSSC[C@@H](Cc1ccccc1)C(=O)NCC(=O)O was tested, and the Activity (Mus musculus [7]) was “inactive” and the Activity (Mus musculus [8]) was “inactive”.
